Test results from ChEMBL document CHEMBL1126792, “Structure-activity relationships of beta-D-(2S,5R)- and alpha-D-(2S,5S)-1,3-oxathiolanyl nucleosides as potential anti-HIV agents” (J Med Chem, 1993).

Key:
[1] = system: Human immunodeficiency virus 1; assay: Inhibition of cell growth against HIV-1 infected PBM (Human peripheral blood mononuclear) cells; format: functional, organism-based
How it was run: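 Growth of human PBM cells measured in cytotoxicity assay; IC50 = concentration giving 50% inhibition of cell growth; mean of triplicate values, calculated by the median method.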

Vero = assay: Inhibition of cell growth in vero cells; format: functional, cell-based; details: Chlorocebus sabaeus
How it was run: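 Vero cell cytotoxicity assay; IC50 = concentration giving 50% inhibition of cell growth; mean of triplicate values, calculated by the median method.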

[2] = system: Human immunodeficiency virus 1; assay: Concentration required for antiviral activity in PBMC (human peripheral blood mononuclear cells) infected with HIV-1 strain LAV; format: functional, organism-based
How it was run: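 Human PBM cells infected with HIV-1 strain LAV. EC50 is the concentration giving 50% inhibition of virus production, measured as reverse transcriptase (RT) levels in culture supernatant. Values are the mean of triplicates, calculated by the median method.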

[3] = Human immunodeficiency virus 1, PBMC

| EC50 [2, 3] [µM] | Structure (SMILES) | IC50 [1] [µM] | IC50 (Vero) [µM] | EC50 ([2]; pbmc) [µM] |
| --- | --- | --- | --- | --- |
| 11.9 | Nc1ncnc2c1ncn2[C@@H]1CS[C@@H](CO)O1 | > 100 | > 100 |  |
| 11.7 | CNc1ncnc2c1ncn2[C@@H]1CS[C@@H](CO)O1 | > 100 | > 100 |  |
| 0.03 | Nc1nc2c(ncn2[C@H]2CO[C@@H](CO)O2)c(=O)[nH]1 |  |  |  |
| 0.28 | Nc1nc(=O)n([C@@H]2CS[C@@H](CO)O2)cc1I | > 100 | > 100 |  |
| 30.4 | O=c1[nH]c(=O)n([C@H]2CS[C@@H](CO)O2)cc1Cl | > 100 | > 100 |  |
| 5.6 | Nc1nc(Cl)c2ncn([C@@H]3CS[C@@H](CO)O3)c2n1 | > 100 | > 100 |  |
| 29.3 | O=c1[nH]c(=O)n([C@H]2CS[C@@H](CO)O2)cc1I | > 100 | > 100 |  |
| 0.28 | Nc1nc(=O)n([C@H]2CS[C@@H](CO)O2)cc1Cl | > 100 | > 100 |  |
| 94.7 | O=c1ccn([C@H]2CS[C@@H](CO)O2)c(=O)[nH]1 | > 100 | > 100 |  |
|  | Nc1ccn([C@@H]2CS[C@H](CO)O2)c(=O)n1 [LAMIVUDINE] | > 100 | > 100 | 0.0018 |
| 0.83 | Nc1nc(O)c2ncn([C@H]3CS[C@@H](CO)O3)c2n1 | > 100 | > 100 |  |
| > 100 | Nc1nc(=O)n([C@@H]2CS[C@@H](CO)O2)cc1Br | > 100 | > 100 |  |
| 61.9 | Nc1nc(F)nc2c1ncn2[C@@H]1CS[C@@H](CO)O1 | > 100 | 45.4 |  |
| 11.6 | Cc1cn([C@H]2CS[C@@H](CO)O2)c(=O)[nH]c1=O | > 100 | > 100 |  |
| 0.38 | Nc1nc(=O)n([C@H]2CS[C@@H](CO)O2)cc1F | > 100 | > 100 |  |
| 112 | O=c1[nH]c(=O)n([C@@H]2CS[C@@H](CO)O2)cc1I | > 100 | > 100 |  |
| 0.05 | OC[C@H]1O[C@@H](n2cnc3c(O)ncnc32)CS1 | > 100 | > 100 |  |
| 0.52 | Nc1nc(Cl)c2ncn([C@H]3CS[C@@H](CO)O3)c2n1 (racemic) | > 100 | > 100 |  |
| > 100 | O=c1[nH]c(=O)n([C@@H]2CS[C@@H](CO)O2)cc1Br | > 100 | > 100 |  |
